From article PMC6777341 (ACS chemical neuroscience, 2017)
Marks after values point to notes of the source that are not given here.

Legend:
human NPFF1 receptor = human NPFF1 receptor (Homo sapiens, UniProt Q9GZQ6); experiment: NPFF1 calcium mobilization assay; assay type: cell-based; conditions: for Ca^2+ NPFF1 Ke: Table 1
human NPFF2 receptor = human NPFF2 receptor (Homo sapiens, UniProt Q9Y5X5); experiment: NPFF2 calcium mobilization assay; assay type: cell-based; conditions: for Ca^2+ NPFF2 Ke: Table 1
human NPFF2 receptor, sequence (Q9Y5X5 whole entry): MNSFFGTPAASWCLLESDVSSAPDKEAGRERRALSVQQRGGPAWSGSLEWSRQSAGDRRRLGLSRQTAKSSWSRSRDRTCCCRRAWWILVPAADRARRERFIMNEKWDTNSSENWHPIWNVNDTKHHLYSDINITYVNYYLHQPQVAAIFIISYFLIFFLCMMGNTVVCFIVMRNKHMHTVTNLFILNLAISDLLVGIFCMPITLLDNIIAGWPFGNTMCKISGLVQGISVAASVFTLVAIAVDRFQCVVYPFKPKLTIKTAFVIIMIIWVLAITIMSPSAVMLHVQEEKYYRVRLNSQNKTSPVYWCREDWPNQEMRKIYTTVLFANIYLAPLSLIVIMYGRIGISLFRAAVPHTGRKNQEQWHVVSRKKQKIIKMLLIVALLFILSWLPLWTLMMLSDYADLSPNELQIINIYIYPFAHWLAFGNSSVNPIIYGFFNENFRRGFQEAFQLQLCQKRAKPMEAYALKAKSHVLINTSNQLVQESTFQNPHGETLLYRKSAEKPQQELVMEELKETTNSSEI

human NPFFR1 = human NPFFR1 (Homo sapiens, UniProt Q9GZQ6); experiment: Lance cAMP assay, NPFFR1-CHO cells; assay type: cell-based
human NPFFR1, sequence (Q9GZQ6 whole entry): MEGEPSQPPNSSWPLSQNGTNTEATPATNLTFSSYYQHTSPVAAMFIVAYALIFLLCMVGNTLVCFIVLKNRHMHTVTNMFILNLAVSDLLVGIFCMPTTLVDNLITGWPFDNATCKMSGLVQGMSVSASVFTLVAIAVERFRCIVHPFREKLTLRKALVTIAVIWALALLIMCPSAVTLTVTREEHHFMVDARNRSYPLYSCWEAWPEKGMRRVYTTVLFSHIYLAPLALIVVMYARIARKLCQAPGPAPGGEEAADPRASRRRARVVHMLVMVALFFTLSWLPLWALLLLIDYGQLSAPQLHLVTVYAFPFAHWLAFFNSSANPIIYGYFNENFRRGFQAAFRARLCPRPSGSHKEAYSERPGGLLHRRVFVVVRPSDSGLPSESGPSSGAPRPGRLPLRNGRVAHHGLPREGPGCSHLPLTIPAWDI

human NPFFR2 = human NPFFR2 (Homo sapiens, UniProt Q9Y5X5); experiment: Lance cAMP assay, NPFFR2-CHO cells; assay type: cell-based
human NPFFR2, sequence (Q9Y5X5 whole entry): as the sequence (Q9Y5X5 whole entry) above

MDCK-MDR1 cells = experiment: Bidirectional MDCK-MDR1 permeability assay; assay type: in vitro ADME
How it was run: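 MDCK-MDR1 cells at passage 5 were grown 3 days on polycarbonate Transwell supports in DMEM/10% FBS, then rinsed and equilibrated 30 min at 37 °C in HBSS with 10 mM HEPES, 0.25% BSA, pH 7.4, and TEER was measured. Test compound at 10 μM was added apically (A-to-B) or basolaterally (B-to-A) at 37 °C with agitation.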

[1] = system: fentanyl-induced hyperalgesia; experiment: Fentanyl-induced hyperalgesia; assay type: in vivo, rat; conditions: rats, i.p., day 1 after fentanyl, N=6
NPFF receptors = experiment: Curve-shift assays, type of antagonism; assay type: cell-based, human; conditions: standard incubation; typical competitive profile with longer incubations
[2] = apparent Ke from right shift of NPFF curve, 15 min pretreatment
[3] = footnote c: pre-incubation 45 min or 1 hr

human NPFF1 receptor, sequence (Q9GZQ6 whole entry): as the sequence (Q9GZQ6 whole entry) above

## CNC(=O)[C@@H]1C[C@H](NCc2ccc(OC)cc2)CN1Cc1ccccc1Cl [Compound 10, (2S,4S)-1-[(2-Chlorophenyl)methyl]-4-{[(4-methoxyphenyl)methyl]amino}-N-methylpyrrolidine-2-carboxamide]
Human NPFF1 receptor; calcium mobilization assay
  NPFF1 antagonist activity (in words): inactive
Human NPFF2 receptor; calcium mobilization assay
  NPFF2 antagonist activity (in words): inactive

## CCNC(=O)[C@@H]1C[C@H](NCc2ccc(OC)cc2)CN1Cc1ccccc1Cl [Compound 11, (2S,4S)-1-[(2-Chlorophenyl)methyl]-N-ethyl-4-{[(4-methoxyphenyl)methyl]amino} pyrrolidine-2-carboxamide]
Human NPFF1 receptor; [2]
  Ca^2+ NPFF1 Ke: >10^b μM
Human NPFF1 receptor; calcium mobilization assay
  NPFF1 Ke: > 10 µM
  NPFF1 antagonist activity (in words): inactive
Human NPFF2 receptor; [2]
  Ca^2+ NPFF2 Ke: >10^b μM
Human NPFF2 receptor; calcium mobilization assay
  NPFF2 antagonist activity (in words): inactive

## CCCCNC(=O)[C@@H]1C[C@H](NCc2ccc(OC)cc2)CN1Cc1ccccc1Cl [Compound 13, (2S,4S)-N-Butyl-1-[(2-chlorophenyl)methyl]-4-{[(4-methoxyphenyl)methyl]amino} pyrrolidine-2-carboxamide]
Human NPFF1 receptor; [2]
  Ca^2+ NPFF1 Ke: 1.24 ± 0.14 µM

## CCC(C)NC(=O)[C@@H]1C[C@H](NCc2ccc(OC)cc2)CN1Cc1ccccc1Cl (stereo partly drawn) [Compound 14, (2S,4S)-N-(Butan-2-yl)-1-[(2-chlorophenyl)methyl]-4-{[(4-methoxyphenyl)methyl]amino} pyrrolidine-2-carboxamide]
Human NPFF1 receptor; [2]
  Ca^2+ NPFF1 Ke: 1.50 ± 0.06 µM
Human NPFF2 receptor; [2]
  Ca^2+ NPFF2 Ke: 3.68 ± 0.35^b μM

## COc1ccc(CN[C@H]2C[C@@H](C(=O)NC(C)(C)C)N(Cc3ccccc3Cl)C2)cc1 [Compound 15, (2S,4S)-N-tert-Butyl-1-[(2-chlorophenyl)methyl]-4-{[(4-methoxyphenyl)methyl]amino} pyrrolidine-2-carboxamide]
Human NPFF1 receptor; [2]
  Ca^2+ NPFF1 Ke: 1.88 ± 0.21 µM
Human NPFF2 receptor; [3]
  Ca^2+ NPFF2 Ke: 1.26 ± 0.8^c μM

## CCCCCNC(=O)[C@@H]1C[C@H](NCc2ccc(OC)cc2)CN1Cc1ccccc1Cl [Compound 16, (2S,4S)-1-[(2-Chlorophenyl)methyl]-4-{[(4-methoxyphenyl)methyl]amino}-N-pentylpyrrolidine-2-carboxamide]
Human NPFF1 receptor; calcium mobilization assay, NPFF1 cells
  Hill slope of NPFF + compound curve: 1.7
Human NPFF2 receptor; calcium mobilization assay, FF2 cells
  Hill slope of NPFF + compound curve: 1.1
Human NPFFR1
  Kb: 360 ± 80 nM
Human NPFFR1; cAMP assay, NPFF1 cells
  Hill slope of NPFF + compound curve: 1.3
Human NPFFR2; cAMP assay, FF2 cells
  Hill slope of NPFF + compound curve: 1.3
MDCK-MDR1 cells; MDCK-MDR1
  rate B to A: 6.7e-06 cm/s
  rate apical (A) to basolateral (B): 7.6e-06 cm/s
MDCK-MDR1 cells; as indicated by the efflux ratio
  Pgp substrate status: not Pgp substrates
[1]
  doses significantly different from vehicle (Bonferroni post hoc): significant differences at 10 and 32 mg/kg

## CCCCCCNC(=O)[C@@H]1C[C@H](NCc2ccc(OC)cc2)CN1Cc1ccccc1Cl [Compound 18, (2S,4S)-1-[(2-Chlorophenyl)methyl]-4-{[(4-methoxyphenyl)methyl]amino}-N-hexylpyrrolidine-2-carboxamide]
Human NPFFR1
  Kb: 1980 ± 280 nM
Human NPFFR2
  Kb: 2480 ± 270 nM

## CCCCCCCCCCNC(=O)[C@@H]1C[C@H](NCc2ccc(OC)cc2)CN1Cc1ccccc1Cl [Compound 19, (2S,4S)-1-[(2-Chlorophenyl)methyl]-N-decyl-4-{[(4-methoxyphenyl)methyl]amino} pyrrolidine-2-carboxamide]
Human NPFF1 receptor; [3]
  Ca^2+ NPFF1 Ke: >10^b,c μM
Human NPFF1 receptor; calcium mobilization assay
  NPFF1 antagonist activity (in words): completely abolished

## CCN(CC)C(=O)[C@@H]1C[C@H](NCc2ccc(OC)cc2)CN1Cc1ccccc1Cl [Compound 22, (2S,4S)-1-[(2-Chlorophenyl)methyl]-N,N-diethyl-4-{[(4-methoxyphenyl)methyl]amino} pyrrolidine-2-carboxamide]
Human NPFF1 receptor; [2]
  Ca^2+ NPFF1 Ke: >10^b μM
Human NPFF1 receptor; calcium mobilization assay
  NPFF1 antagonist activity (in words): inactive
Human NPFF2 receptor; calcium mobilization assay
  NPFF2 antagonist activity (in words): inactive

## COc1ccc(CN[C@H]2C[C@@H](C(=O)NCc3ccccc3)N(Cc3ccccc3Cl)C2)cc1 [Compound 23, (2S,4S)-N-Benzyl-1-[(2-chlorophenyl)methyl]-4-{[(4-methoxyphenyl)methyl]amino} pyrrolidine-2-carboxamide]
Human NPFF1 receptor; [3]
  Ca^2+ NPFF1 Ke: 0.78 ± 0.08^c μM
Human NPFF1 receptor; calcium mobilization assay
  NPFF1 Ke: 0.78 µM
Human NPFF2 receptor; [3]
  Ca^2+ NPFF2 Ke: 2.01 ± 0.44^c μM
Human NPFFR1; Table 1
  cAMP NPFF1 Ke: 1.72 ± 0.32 µM
Human NPFFR2; Table 1
  cAMP NPFF2 Ke: 3.90 ± 1.1 µM
NPFF receptors
  type of antagonism in curve-shift assays: insurmountable antagonism

## COc1ccc(CN[C@H]2C[C@@H](C(=O)NCCc3ccccc3)N(Cc3ccccc3Cl)C2)cc1 [Compound 24, (2S,4S)-1-[(2-Chlorophenyl)methyl]-4-{[(4-methoxyphenyl)methyl]amino}-N-(2-phenylethyl)pyrrolidine-2-carboxamide]
Human NPFF2 receptor
  Kb: 2340 ± 310 nM

## COc1ccc(CN[C@H]2C[C@@H](C(=O)NCCCc3ccccc3)N(Cc3ccccc3Cl)C2)cc1 [Compound 25, (2S,4S)-1-[(2-Chlorophenyl)methyl]-4-{[(4-methoxyphenyl)methyl]amino}-N-(3-phenylpropyl)pyrrolidine-2-carboxamide]
Human NPFF1 receptor
  IC50: > 10000 nM
Human NPFF1 receptor; calcium mobilization assay
  NPFF1 antagonist activity (in words): completely abolished the activity

## COc1ccc(CN[C@H]2C[C@@H](C(=O)NCCc3ccc(OC)c(OC)c3)N(Cc3ccccc3Cl)C2)cc1 [Compound 27, (2S,4S)-1-[(2-Chlorophenyl)methyl]-N-[2-(3,4-dimethoxyphenyl)ethyl]-4-{[(4-methoxyphenyl)methyl]amino}pyrrolidine-2-carboxamide]
Human NPFFR1
  Kb: 1520 ± 110 nM
Human NPFFR2
  Kb: > 10000 nM

## COc1ccc(CN[C@H]2C[C@@H](C(=O)NCCc3ccc(N(C)C)cc3)N(Cc3ccccc3Cl)C2)cc1 [Compound 28, (2S,4S)-1-[(2-Chlorophenyl)methyl]-N-{2-[4-(dimethylamino)phenyl]ethyl}-4-{[(4-methoxyphenyl)methyl]amino}pyrrolidine-2-carboxamide]
Human NPFF2 receptor
  Kb: 2080 ± 380 nM

## COc1ccc(CN[C@H]2C[C@@H](C(=O)NCCc3ccc(C(C)(C)C)cc3)N(Cc3ccccc3Cl)C2)cc1 [Compound 31, (2S,4S)-N-[2-(4-tert-Butylphenyl)ethyl]-1-[(2-chlorophenyl)methyl]-4-{[(4-methoxyphenyl)methyl]amino}pyrrolidine-2-carboxamide]
Human NPFF2 receptor
  Kb: 2420 ± 260 nM

## COc1ccc(CN[C@H]2C[C@@H](C(=O)NCCc3ccc(Cl)cc3)N(Cc3ccccc3Cl)C2)cc1 [Compound 32, (2S,4S)-N-[2-(4-Chlorophenyl)ethyl]-1-[(2-chlorophenyl)methyl]-4-{[(4-methoxyphenyl)methyl]amino}pyrrolidine-2-carboxamide]
Human NPFF1 receptor
  Kb: 990 ± 220 nM
Human NPFF2 receptor
  Kb: 1830 ± 90 nM
Human NPFFR1
  Kb: 1490 ± 100 nM
Human NPFFR2
  Kb: 2530 ± 360 nM
NPFF receptors
  type of antagonism in curve-shift assays: insurmountable antagonism

## COc1ccc(CN[C@H]2C[C@@H](C(=O)NCCc3ccc(F)c(F)c3)N(Cc3ccccc3Cl)C2)cc1 [Compound 34, (2S,4S)-1-[(2-Chlorophenyl)methyl]-N-[2-(3,4-difluorophenyl)ethyl]-4-{[(4-methoxyphenyl)methyl]amino}pyrrolidine-2-carboxamide]
Human NPFF2 receptor
  Kb: 3490 ± 1400 nM

## COc1ccc(CN[C@H]2C[C@@H](C(=O)NCCc3ccc(F)cc3)N(Cc3ccccc3Cl)C2)cc1 [Compound 35, (2S,4S)-1-[(2-Chlorophenyl)methyl]-N-[2-(4-fluorophenyl)ethyl]-4-{[(4-methoxyphenyl)methyl]amino}pyrrolidine-2-carboxamide]
Human NPFFR1
  Kb: 1410 ± 180 nM
Human NPFFR2
  Kb: > 10000 nM

## CCN(CC)C(=O)[C@@H]1C[C@H](NCc2ccc(OC)cc2)CN1Cc1ccccc1Cl [Compound 40, (2S,4S)-1-[(2-Chlorophenyl)methyl]-N,N-diethyl-4-{[(4-methoxyphenyl)methyl]amino} pyrrolidine-2-carboxamide]
Human NPFF1 receptor; [2]
  Ca^2+ NPFF1 Ke: 2.90 ± 0.15 µM
Human NPFF1 receptor; calcium mobilization assay
  NPFF1 Ke: 2.90 µM
Human NPFF2 receptor; [2]
  Ca^2+ NPFF2 Ke: 4.93 ± 0.02^b μM

## CCCN(CCC)C(=O)[C@@H]1C[C@H](NCc2ccc(OC)cc2)CN1Cc1ccccc1Cl [Compound 41, (2S,4S)-1-[(2-Chlorophenyl)methyl]-4-{[(4-methoxyphenyl)methyl]amino}-N,N-dipropylpyrrolidine-2-carboxamide]
Human NPFFR1
  Kb: 2310 ± 420 nM
Human NPFFR2
  Kb: > 10000 nM
NPFF receptors
  type of antagonism in curve-shift assays: insurmountable antagonism

## COc1ccc(CN[C@H]2C[C@@H](C(=O)N3CCN(c4ccccc4)CC3)N(Cc3ccccc3Cl)C2)cc1 [Compound 42, (3S,5S)-1-[(2-Chlorophenyl)methyl]-N-[(4-methoxyphenyl)methyl]-5-(4-phenylpiperazine-1-carbonyl)pyrrolidin-3-amine]
NPFF receptors
  type of antagonism in curve-shift assays: insurmountable antagonism

## CCCCCNC(=O)[C@@H]1C[C@H](NCc2ccc(SC)cc2)CN1Cc1ccccc1Cl [Compound 43, (2S,4S)-1-[(2-Chlorophenyl)methyl]-4-{[(4-(methylthio)phenyl)methyl]amino}-N-pentylpyrrolidine-2-carboxamide]
Human NPFFR1
  Kb: 1070 ± 200 nM
Human NPFFR2
  Kb: 2740 ± 210 nM

## CSc1ccc(CN[C@H]2C[C@@H](C(=O)NCCc3ccccc3)N(Cc3ccccc3Cl)C2)cc1 [Compound 44, (2S,4S)-1-[(2-Chlorophenyl)methyl]-4-{[(4-(methylthio)phenyl)methyl]amino}-N-(2-phenylethyl)pyrrolidine-2-carboxamide]
Human NPFFR1
  Kb: 1300 ± 140 nM
Human NPFFR2
  Kb: > 10000 nM

## CSc1ccc(CN[C@H]2C[C@@H](C(=O)NCCc3ccc(F)c(F)c3)N(Cc3ccccc3Cl)C2)cc1 [Compound 47, (2S,4S)-1-[(2-Chlorophenyl)methyl]-N-[2-(3,4-difluorophenyl)ethyl]-4-{[(4-(methylthio)phenyl)methyl]amino}pyrrolidine-2-carboxamide]
Human NPFFR1
  Kb: 1070 ± 270 nM
Human NPFFR2
  Kb: > 10000 nM
